Test results published in ChEMBL document CHEMBL1121900, “Analgesic narcotic antagonists. 9. 6-Methylene-8 beta-alkyl-N-(cycloalkylmethyl)-3-hydroxy- or -methoxymorphinans” (1981).
The source made the active and inactive calls. The rule behind the calls is not given here.

Key:
[1] = target: T1, Opioid receptor (Rattus norvegicus) (UniProt P33533+P34975+P33535); experiment: Inhibition of morphine analgesia in modified rat tail flick test.; assay type: functional
Outline: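 Narcotic antagonist activity measured by modified rat tail-flick against an ED80 dose of morphine. Free bases dissolved by dropwise 1 N HCl, then diluted. At least five rats per dose and at least three doses per drug; AD50 determined.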

Mus musculus [2] = experiment: Inhibition of acetic acid induced mouse writhing assay following s.c. administration.; assay type: functional; details: sc
Mus musculus [3] = experiment: Inhibition of acetic acid induced mouse writhing assay following s.c. administration; Inactive at 30 uMol/kg.; assay type: functional, organism-based; details: 30 uM
Mus musculus [4] = experiment: Inhibition of acetic acid induced mouse writhing assay following s.c. administration; Inactive at 50 uMol/kg.; assay type: functional, organism-based; details: 50 uM
Mus musculus [5] = experiment: Inhibition of acetic acid induced mouse writhing assay following s.c. administration; Inactive.; assay type: functional, organism-based
[6] = target: T1, Opioid receptor (Rattus norvegicus); experiment: Inhibition of morphine analgesia in modified rat tail flick test; Inactive at 25 uMol/kg.; assay type: functional; details: 25 uM

T1 sequence (P33533 whole entry, looked up): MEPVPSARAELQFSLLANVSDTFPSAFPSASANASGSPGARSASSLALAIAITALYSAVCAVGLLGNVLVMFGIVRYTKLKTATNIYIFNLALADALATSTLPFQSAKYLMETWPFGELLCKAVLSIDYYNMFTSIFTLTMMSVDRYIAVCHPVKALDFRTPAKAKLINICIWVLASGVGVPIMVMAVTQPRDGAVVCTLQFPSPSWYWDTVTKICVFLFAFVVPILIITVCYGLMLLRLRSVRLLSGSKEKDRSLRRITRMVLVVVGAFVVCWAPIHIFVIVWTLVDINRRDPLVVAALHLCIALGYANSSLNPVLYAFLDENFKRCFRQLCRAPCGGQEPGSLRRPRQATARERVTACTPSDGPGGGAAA
T1 sequence (P33535 whole entry, looked up): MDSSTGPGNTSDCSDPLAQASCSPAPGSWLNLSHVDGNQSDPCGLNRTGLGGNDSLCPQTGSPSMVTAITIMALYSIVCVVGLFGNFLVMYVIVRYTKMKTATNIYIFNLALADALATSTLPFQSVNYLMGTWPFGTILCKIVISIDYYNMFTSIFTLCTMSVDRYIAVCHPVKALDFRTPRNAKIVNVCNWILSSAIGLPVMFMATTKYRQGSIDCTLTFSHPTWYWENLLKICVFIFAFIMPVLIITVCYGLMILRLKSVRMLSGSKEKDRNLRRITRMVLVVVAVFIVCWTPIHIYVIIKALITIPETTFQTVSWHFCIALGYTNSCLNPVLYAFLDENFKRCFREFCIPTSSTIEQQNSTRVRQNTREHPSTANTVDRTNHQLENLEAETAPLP
T1 sequence (P34975 whole entry, looked up): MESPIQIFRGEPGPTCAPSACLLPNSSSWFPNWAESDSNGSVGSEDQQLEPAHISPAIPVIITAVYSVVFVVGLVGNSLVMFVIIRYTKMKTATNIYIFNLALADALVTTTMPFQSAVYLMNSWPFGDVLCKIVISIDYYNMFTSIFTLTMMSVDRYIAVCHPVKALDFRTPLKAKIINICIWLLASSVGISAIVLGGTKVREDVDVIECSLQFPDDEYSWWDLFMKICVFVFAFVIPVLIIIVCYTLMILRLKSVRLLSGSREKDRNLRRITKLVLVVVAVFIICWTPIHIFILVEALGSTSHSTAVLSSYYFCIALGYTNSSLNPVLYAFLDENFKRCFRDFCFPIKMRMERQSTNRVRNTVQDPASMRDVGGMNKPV

Row | SMILES | ED50 [1] [µmol/kg] | ED50 (Mus musculus [2]) [µmol/kg] | other results
1 | COc1ccc2c(c1)[C@]13CCN(CC4CC4)[C@H](C2)[C@@H]1[C@@H](C)CC(=O)C3 | 4.3 | – | –
2 | C=C1CCC2C3Cc4ccc(O)cc4C2(CCN3CC2CC2)C1 (stereo unspecified) | 0.37 | 1.2 | –
3 | C=C1C[C@H](CC)C2C3Cc4ccc(O)cc4C2(CCN3CC2CC2)C1 (stereo partly specified) | 2.8 | – | ED50 (Mus musculus [3]): inactive
4 | C=C1C[C@H](C)C2C3Cc4ccc(O)cc4C2(CCN3CC2CCC2)C1 (stereo partly specified) | 2.5 | 0.53 | –
5 | C[C@H]1[C@H]2Cc3ccc(O)cc3[C@]1(C)CCN2CC1CC1 | 0.81 | – | –
6 | CC[C@H]1CC(=O)CC23CCN(CC4CC4)C(Cc4ccc(O)cc42)C13 (stereo partly specified) | 4.7 | – | ED50 (Mus musculus [4]): inactive
7 | CC[C@H]1CC(=O)CC23CCN(CC4CCC4)C(Cc4ccc(O)cc42)C13 (stereo partly specified) | 0.82 | 0.54 | –
8 | C=C1C[C@H](C)C2C3Cc4ccc(O)cc4C2(CCN3CC2CC2)C1 (stereo partly specified) | 0.89 | 5.3 | –
9 | C=CCN1CC[C@]23c4c5ccc(O)c4O[C@H]2C(=O)CC[C@@]3(O)[C@H]1C5 | – | – | ED50 (Mus musculus [5]): inactive
10 | O=C1CCC2C3Cc4ccc(O)cc4C2(CCN3CC2CC2)C1 (stereo unspecified) | 7.4 | 3.3 | –
11 | Oc1ccc2c(c1)[C@@]13CCCC[C@@]1(O)[C@@H](C2)N(CC1CCC1)CC3 | 2 | – | –
12 | C=C1C[C@H](CC)C2C3Cc4ccc(O)cc4C2(CCN3CC2CCC2)C1 (stereo partly specified) | 21.2 | > 28 | –
13 | COc1ccc2c(c1)C13CCN(CC4CCC4)C(C2)C1[C@@H](C)CC(=O)C3 (stereo partly specified) | 16.4 | 1.38 | –
14 | COc1ccc2c(c1)C13CCN(CC4CCC4)C(C2)C1CCC(=O)C3 (stereo unspecified) | – | – | ED50 [6]: inactive
15 | C[C@H]1CC(=O)CC23CCN(CC4CC4)C(Cc4ccc(O)cc42)C13 (stereo partly specified) | 1.8 | 10.2 | –
16 | C[C@H]1CC(=O)CC23CCN(CC4CCC4)C(Cc4ccc(O)cc42)C13 (stereo partly specified) | 2.8 | 0.29 | –
17 | O=C1CCC2C3Cc4ccc(O)cc4C2(CCN3CC2CCC2)C1 (stereo unspecified) | – | – | ED50 [6]: inactive
18 | CC(C)=CCN1CC[C@]2(C)c3cc(O)ccc3C[C@H]1[C@H]2C [(+)-PENTAZOCINE] | 36.4 | 12.9 | –
19 | C=C1CCC2C3Cc4ccc(OC)cc4C2(CCN3CC2CCC2)C1 (stereo unspecified) | > 20 | 3.2 | –
20 | C=C1C[C@H](C)C2C3Cc4ccc(OC)cc4C2(CCN3CC2CCC2)C1 (stereo partly specified) | 14.1 | 16.5 | –
21 | C=C1CCC2C3Cc4ccc(O)cc4C2(CCN3CC2CCC2)C1 (stereo unspecified) | > 24 | 0.22 | –
22 | C=CCN1CC[C@]23c4c5ccc(O)c4O[C@H]2[C@@H](O)C=C[C@H]3[C@H]1C5 [NALORPHINE] | 2.5 | 3.5 | –
23 | C=C1C[C@H](C)C2C3Cc4ccc(OC)cc4C2(CCN3CC2CC2)C1 (stereo partly specified) | 11.3 | 9.5 | –
24 | O=C1CC[C@@]2(O)[C@H]3Cc4ccc(O)c5c4[C@@]2(CCN3CC2CC2)[C@H]1O5 [NALTREXONE] | – | > 28 | –
